A word on the IC50: it is the concentration that gives 50% inhibition. A high value points to weaker potency. A word on the MIC: it is the lowest concentration that inhibits growth of the organism. The low end stands for greater potency, the high end for weaker potency. In general, inhibition refers to the share of the control response that was lost under treatment. A higher inhibition goes with a strong effect.

The subject of one test is NIH3T3. As to the kind of experiment: Cytotoxicity against mouse NIH3T3 cells after 24 hrs by MTT assay. It counts as cell-based. The settings on record: NIH3T3, 24 h. In a few lines:
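NIH/3T3 cells grown in DMEM with 10% fetal calf serum, penicillin and streptomycin at 37 °C, 5% CO2. Plated at 5 × 10⁴ cells/ml, preincubated 24 h, then exposed to compounds (DMSO stocks diluted in medium, final DMSO <0.6%) for 24 h. MTT 0.5 mg/ml final, 4 h, 37 °C; formazan dissolved in DMSO, absorbance 540 nm. Triplicate wells; IC50 = concentration halving absorbance versus control.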

For test [1], the system named is Mycobacterium tuberculosis. As to the kind of experiment: Antitubercular activity against Mycobacterium tuberculosis H37Rv ATCC 27294 by microplate alamar blue assay. It counts as functional. (Alamar Blue is a resazurin reagent that responds to reducing activity.)
Test [2] deals with Mycobacterium tuberculosis. In words: Antitubercular activity against Mycobacterium tuberculosis H37Rv ATCC 27294 at 6.25 ug/ml by microplate alamar blue assay. It counts as functional. A digest of the protocol: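 Single-concentration primary screen at 6.25 against H37Rv in BACTEC 12B medium by Microplate Alamar Blue Assay, with results read as percent inhibition on a BACTEC 460 radiometric system. Positive BACTEC culture (GI ≥500) or McFarland No. 1 suspension was inoculated into drug vials and incubated at 37 °C with daily reads. Once the control GI reached ≥30, the daily ΔGI of drug and control vials was compared.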

In brackets after ≈: the same amount, converted by molar mass.

As for `COc1ccc(/C(C)=N/Nc2nc(-c3ccc4c(c3)CCC4)cs2)cc1`, the IC50 with NIH3T3 is 180 µg/mL (≈ 495 µM).

As to `C/C(=N\Nc1nc(-c2ccc3c(c2)CCC3)cs1)c1ccccc1`, in the test on NIH3T3, the IC50 is 200 µg/mL (≈ 600 µM).

For the molecule `CO[C@H]1/C=C/O[C@@]2(C)Oc3c(C)c(O)c4c(O)c(c(/C=N/N5CCN(C)CC5)c(O)c4c3C2=O)NC(=O)/C(C)=C\C=C\[C@H](C)[C@H](O)[C@@H](C)[C@@H](O)[C@@H](C)[C@H](OC(C)=O)[C@@H]1C` [RIFAMPIN], inhibition of growth in test [1] (MIC) required 0.25 µg/mL (≈ 0.304 µM). The molecule further yielded an inhibition at 6.25 µg/mL in test [2] of 98%. For `C/C(=N\Nc1nc(-c2ccc3c(c2)CCC3)cs1)c1ccc(C)cc1`, the IC50 with NIH3T3 amounted to 49 µg/mL (≈ 141 µM).

In the test with NIH3T3, `C/C(=N\Nc1nc(-c2ccc3c(c2)CCC3)cs1)c1ccc(Cl)cc1` had an IC50 of 120 µg/mL (≈ 326 µM). Regarding `C/C(=N\Nc1nc(-c2ccc3c(c2)CCC3)cs1)c1ccc([N+](=O)[O-])cc1`, the concentration for half-maximal inhibition (IC50) in the test with NIH3T3 was found to be 90 µg/mL (≈ 238 µM).

In turn, `C/C(=N\Nc1nc(-c2ccc3c(c2)CCC3)cs1)c1ccc(Cl)c(Cl)c1` came in with an IC50 in the test on NIH3T3 of 110 µg/mL (≈ 273 µM).

These data come from ChEMBL document CHEMBL1156675, “Synthesis and antituberculosis activity of new thiazolylhydrazone derivatives” (Eur J Med Chem, 2008).
